# Data as given in publication PMC11185543 (bioRxiv, 2024).
# Where a SMILES comes first, the peptide text is derived from it. The star is where a group is joined. Cbz = O=C(OCc1ccccc1)*
# Legend:
# [1] = system: NOD mice; assay: β cell mass in NOD mice after two weeks of treatment; type: in vivo; conditions: 0.25 or 2.5 mg/kg intraperitoneal for 2 weeks
# Method in brief: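 Female NOD mice, 6 weeks old, were given test compound or vehicle (5% DMSO, 2% Tween 80, 20% PEG400, saline) intraperitoneally for two weeks. Pancreata were fixed in 4% paraformaldehyde, paraffin-embedded, sectioned and stained for insulin. β cell mass was derived from insulin+ area relative to whole pancreas area. N=4–5 mice per group; mean ±SEM; ANOVA.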
# [2] = system: human islets; assay: Polyribosome profiling of human islets treated with proinflammatory cytokines; type: cell-based; conditions: 50 nM with IFN-γ + IL-1β
# Method in brief: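 Human islets were pretreated 1 h with vehicle or test compound (50 nM), then exposed 18–24 h to 1000 IU/mL IFN-γ + 50 IU/mL IL-1β. Translation was halted with 50 μg/mL cycloheximide for 10 min, and lysates were made in buffer pH 7.5 with 10 mM MgCl2. Lysates were run on a 50–10% sucrose gradient (40,000 rpm, 2 h, 4°C) and fractionated with A254 monitoring. Fraction RNA was quantified by qRT-PCR relative to input.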
# [3] = system: NOD mice; assay: Insulitis score in prediabetic NOD mice after two weeks of treatment; type: in vivo; conditions: 0.25 or 2.5 mg/kg intraperitoneal for 2 weeks
# Method in brief: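 Female NOD mice, 6 weeks old, received vehicle (5% DMSO, 2% Tween 80, 20% PEG400, saline) or test compound by intraperitoneal injection for two weeks. Pancreata were fixed in 4% paraformaldehyde, paraffin-embedded and sectioned. Islet infiltration was scored 1–4: none, <50% circumference, >50% circumference, intra-islet. N=4–5 mice per group; mean ±SEM; ANOVA.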
# [4] = system: PD-L1; type: cell-based, human; conditions: 10 μM concurrent with cytokines 18–24 h, GOLM1 siRNA, EndoC-βH1 cells
# Method in brief: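 EndoC-βH1 cells (low-glucose DMEM, 2% BSA, nicotinamide, β-mercaptoethanol, matrigel-fibronectin coating) had 1 h pretreatment with DMSO or test compound (50 nM). They were then co-treated 18–24 h with 1000 IU/mL IFN-γ + 50 IU/mL IL-1β. For knockdown, Accell GOLM1 siRNA was used and protein was taken 72–96 h later. Proteasome blockade was 10 μM MG132 with cytokines 18–24 h, starting 72 h post-knockdown. Immunoblot; N=3 biological replicates; ANOVA.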
# [5] = system: p-GCN2; assay: Immunoblot for p-GCN2 in mouse embryonic fibroblasts; type: cell-based; conditions: 6 h, MEFs
# Method in brief: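 MEFs grown in DMEM with 10% FBS were exposed to test compound (1 μM or 100 nM) or DMSO for 6 h. Protein lysates were collected and immunoblotted.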
structure (smiles),measurement,setting,value
O=C(COc1ccc(Cl)cc1)NC1CCC(NC(=O)COc2ccc(Cl)cc2)CC1 (stereo not drawn) [ISRIB],β cell mass,[1],no effect on β cell mass
same,RNA sedimenting with polysomes (translation initiation blockade),[2],recovery of the RNA sedimenting with polysomes
same,insulitis,[3],significant reduction in insulitis
CC(C)C[C@@H](C=O)NC(=O)[C@H](CC(C)C)NC(=O)[C@H](CC(C)C)NC(=O)OCc1ccccc1 [MG132] (Cbz-Leu-Leu-Leu-aldehyde),attenuation of PD-L1 levels upon GOLM1 knockdown,[4],partially reversed
O=C(CC1NCCCC1O)Cn1cnc2cc(Br)c(Cl)cc2c1=O (stereo not drawn) [halofuginone],effect on p-GCN2,[5]; 100 nM,robustly induces p-GCN2
C/C=C(/C)C(=O)O[C@H]1C(C)=C2[C@H]([C@@H]1OC(=O)CCCCCCC)[C@@](C)(OC(C)=O)C[C@H](OC(=O)CCC)[C@@]1(O)[C@H]2OC(=O)[C@@]1(C)O [thapsigargin],effect on p-GCN2,[5]; 1 μM,suppresses it
